As usually defined, the inhibition is how much of the control response was suppressed.

Data set [1] has as its system Zea mays. The data set is described as follows: Induction of hydroxyl radical production in Zea mays (maize) root assessed as PBN adducts formation at 1 mg/L measured after 3 days by EPR analysis. The class given is organism-based. The settings on record: in vivo, 72 h. The method, boiled down:
(§1)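 Roots of maize exposed for 3 days were rinsed in ice-cold 0.1 M CaCl2. Under nitrogen, 0.5 g was homogenized with 1.0 mL of fresh 100 mM PBN in DMSO, incubated 37 °C for 15 min, and centrifuged 4500 rpm, 3 min, 4 °C. Signal expressed relative to control.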

A short description of data set [2]: Phytotoxicity against Zea mays (maize) assessed as inhibition of fresh weight at 0.5 mg/L and at 25 degC/20 degC day/night temperature 14 hr photoperiod for 3 days. To be noted: in vivo. It counts as organism-based. In outline:
(§2)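 Maize seeds were surface-sterilized in 3% H2O2 for 10 min and germinated on moist filter paper at 27 °C in the dark. Seedlings were exposed to (rac)-, (S)- or (R)-DCPP in sterile deionized water (0–1.0 mg L-1), with solutions renewed daily, at 80% relative humidity and repositioned daily. Fresh weight, root length and shoot height were compared with the water control after 3 days.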

In data set [3] the test system is Zea mays. The data set is described as follows: Induction of SOD activity in Zea mays (maize) root at 0.02 mg/L measured after 3 days. The class given is organism-based. The settings on record: in vivo, 72 h. The method, boiled down: (§3)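 Maize roots after 3 days' exposure to DCPP enantiomers (0–1.0 mg L-1, test solutions renewed daily). Fresh roots (1.0 g) homogenized on ice in 0.05 M sodium phosphate buffer pH 7.8 with 1% (w/v) polyvinylpyrrolidone, then centrifuged 10 000 rpm, 10 min, 4 °C. The supernatant was used for enzyme assays, with protein by Bradford (BSA standard). Mean ± SEM of three replicate cultures.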

Data set [4] is described as follows: Phytotoxicity against Zea mays (maize) assessed as inhibition of shoot height at 1 mg/L and at 25 degC/20 degC day/night temperature 14 hr photoperiod for 3 days. It counts as organism-based. To be noted: in vivo. The method, boiled down:
as §2

Data set [5] in a line: Phytotoxicity against Zea mays (maize) assessed as inhibition of seed germination at 0.02 mg/L and at 27 degC in the dark for 3 days. The settings on record: in vivo.
Data set [6] deals with Zea mays. The data set is described as follows: Induction of hydroxyl radical production in Zea mays (maize) root assessed as ROS adducts formation at 1 mg/L measured after 3 days by EPR analysis. The class given is organism-based. The settings on record: in vivo, 72 h. In outline:
as §1

Data set [7] is described as follows: Phytotoxicity against Zea mays (maize) assessed as inhibition of shoot height at 0.02 mg/L and at 25 degC/20 degC day/night temperature 14 hr photoperiod for 3 days. The class given is organism-based. The settings on record: in vivo. In outline:
as §2

Data set [8] in a line: Phytotoxicity against Zea mays (maize) assessed as inhibition of seed germination at 1 mg/L and at 27 degC in the dark for 3 days. The settings on record: in vivo.
A short description of data set [9]: Phytotoxicity against Zea mays (maize) assessed as inhibition of shoot height at 0.1 mg/L and at 25 degC/20 degC day/night temperature 14 hr photoperiod for 3 days. It counts as organism-based. To be noted: in vivo. The method, boiled down: as §2
The nature of data set [10]: Phytotoxicity against Zea mays (maize) assessed as inhibition of shoot height at 0.05 mg/L and at 25 degC/20 degC day/night temperature 14 hr photoperiod for 3 days. The class given is organism-based. The settings on record: in vivo. The method, boiled down: as §2
The nature of data set [11]: Phytotoxicity against Zea mays (maize) assessed as inhibition of fresh weight at 0.05 mg/L and at 25 degC/20 degC day/night temperature 14 hr photoperiod for 3 days. The class given is organism-based. The settings on record: in vivo. The method, boiled down:
as §2

Data set [12] is described as follows: Phytotoxicity against Zea mays (maize) assessed as inhibition of shoot height at 0.5 mg/L and at 25 degC/20 degC day/night temperature 14 hr photoperiod for 3 days. To be noted: in vivo. It counts as organism-based. The method, boiled down:
as §2

Data set [13] in a line: Phytotoxicity against Zea mays (maize) assessed as inhibition of fresh weight at 1 mg/L and at 25 degC/20 degC day/night temperature 14 hr photoperiod for 3 days. The settings on record: in vivo. It counts as organism-based. In outline: as §2
Data set [14] can be described thus: Phytotoxicity against Zea mays (maize) assessed as inhibition of root length at 0.5 mg/L and at 25 degC/20 degC day/night temperature 14 hr photoperiod for 3 days. The settings on record: in vivo. It counts as organism-based. In outline:
as §2

For data set [15], the system named is Zea mays. The data set is described as follows: Induction of POD activity in Zea mays (maize) root at 0.05 mg/L measured after 3 days. It counts as organism-based. The settings on record: in vivo, 72 h. In outline:
as §3

A short description of data set [16]: Phytotoxicity against Zea mays (maize) assessed as inhibition of seed germination at 0.1 mg/L and at 27 degC in the dark for 3 days. To be noted: in vivo.
The nature of data set [17]: Phytotoxicity against Zea mays (maize) assessed as inhibition of seed germination at 0.5 mg/L and at 27 degC in the dark for 3 days. To be noted: in vivo.
Data set [18] can be described thus: Phytotoxicity against Zea mays (maize) assessed as inhibition of fresh weight at 0.1 mg/L and at 25 degC/20 degC day/night temperature 14 hr photoperiod for 3 days. The class given is organism-based. The settings on record: in vivo. In outline: as §2
Data set [19] can be described thus: Phytotoxicity against Zea mays (maize) assessed as inhibition of seed germination at 0.05 mg/L and at 27 degC in the dark for 3 days. The settings on record: in vivo.
Data set [20] can be described thus: Phytotoxicity against Zea mays (maize) assessed as inhibition of root length at 0.1 mg/L and at 25 degC/20 degC day/night temperature 14 hr photoperiod for 3 days. It counts as organism-based. To be noted: in vivo. In outline: as §2
Data set [21] can be described thus: Phytotoxicity against Zea mays (maize) assessed as inhibition of root length at 0.02 mg/L and at 25 degC/20 degC day/night temperature 14 hr photoperiod for 3 days. It counts as organism-based. To be noted: in vivo. In outline:
as §2

The nature of data set [22]: Phytotoxicity against Zea mays (maize) assessed as inhibition of root length at 1 mg/L and at 25 degC/20 degC day/night temperature 14 hr photoperiod for 3 days. The settings on record: in vivo. The class given is organism-based. In outline: as §2
Data set [23] can be described thus: Phytotoxicity against Zea mays (maize) assessed as inhibition of root length at 0.05 mg/L and at 25 degC/20 degC day/night temperature 14 hr photoperiod for 3 days. The settings on record: in vivo. It counts as organism-based. The method, boiled down: as §2
The nature of data set [24]: Phytotoxicity against Zea mays (maize) assessed as inhibition of fresh weight at 0.02 mg/L and at 25 degC/20 degC day/night temperature 14 hr photoperiod for 3 days. To be noted: in vivo. It counts as organism-based. In outline: as §2
Data set [25] concerns Zea mays. Put plainly: Induction of POD activity in Zea mays (maize) root at 0.02 mg/L measured after 3 days. The class given is organism-based. To be noted: in vivo, 72 h. In outline:
as §3

Data set [26] concerns Zea mays. Put plainly: Induction of POD activity in Zea mays (maize) root at 0.1 mg/L measured after 3 days. The class given is organism-based. To be noted: in vivo, 72 h. The method, boiled down: as §3

As for `CC(Oc1ccc(Cl)cc1Cl)C(=O)O` (racemic) [RAC-DICHLORPROP], the Activity entry in the data set on Zea mays [1] is on record as “Toxic”; with Zea mays [3], “Non-toxic”; in the data set on Zea mays [6], “Toxic”; in the data set with Zea mays [15], “Toxic”. Moreover, the inhibition at 72 h, 0.5 mg/L in data set [2] turned out to be 31.3%; in data set [12] it was 17.6%; in [14] it was 36.7%; in data set [17], 21.4%. Besides, the inhibition at 72 h, 1 mg/L in data set [4] came out at 31.1%; in data set [8] it was 31.7%; in [13] it was 39.7%; in data set [22], 40.1%. The inhibition at 72 h, 0.02 mg/L in data set [5] came to 3.57%; in data set [7] it was 2.14%; in [21], 12.7%; in [24], 2.75%. In addition, the inhibition at 72 h, 0.1 mg/L in [9] came to 7.9%; in [16], 12.2%; in [18], 10%; in data set [20], 24.5%. The inhibition at 72 h, 0.05 mg/L in data set [10] was 4.02%; in data set [11], 4.28%; in data set [19], 8.38%; in data set [23], 19.3%.

For `C[C@@H](Oc1ccc(Cl)cc1Cl)C(=O)O` [(R)-DICHLORPROP], the Activity entry in the data set on Zea mays [1], in the data set on Zea mays [3], in the data set on Zea mays [6] and in the data set with Zea mays [25] was “Toxic” throughout. Further, the inhibition at 72 h, 0.5 mg/L in data set [2] turned out to be 36.7%; in [12], 20.7%; in data set [14], 38.4%; in data set [17], 34.9%. Further, the inhibition at 72 h, 1 mg/L in data set [4] was found to be 36.7%; in [8], 41.4%; in data set [13], 42.7%; in data set [22], 42%. In addition, the inhibition at 72 h, 0.02 mg/L in [5] came to 6.64%; in [7], 3.52%; in data set [21], 14.3%; in data set [24], 5.76%. For the same compound, the inhibition at 72 h, 0.1 mg/L in data set [9] stood at 8.61%; in data set [16], 16.1%; in [18], 24.6%; in data set [20], 26.6%. In addition, the inhibition at 72 h, 0.05 mg/L in [10] came to 5.27%; in [11], 14.8%; in [19], 10.7%; in data set [23] it was 23.5%.

For the compound `C[C@H](Oc1ccc(Cl)cc1Cl)C(=O)O` [(S)-DICHLORPROP], the Activity result in the data set on Zea mays [1] is recorded as “Toxic”; in the data set with Zea mays [3], “Non-toxic”; with Zea mays [6], “Toxic”; in the data set on Zea mays [26], “Toxic”. In addition, the inhibition at 72 h, 0.5 mg/L in [2] was found to be 30.2%; in data set [12] it was 15.9%; in [14], 34.9%; in data set [17], 11.4%. For the same compound, the inhibition at 72 h, 1 mg/L was 30.6% in data set [4], 21.9% in data set [8], 38.1% in data set [13] and 39.9% in [22]. Further, the inhibition at 72 h, 0.02 mg/L was found to be 2.1% in data set [5], 2.06% in data set [7], 11.4% in data set [21] and 2.12% in data set [24]. Also, the inhibition at 72 h, 0.1 mg/L in data set [9] amounted to 6.28%; in data set [16], 9.67%; in data set [18], 9.5%; in data set [20] it was 22.7%. Moreover, the inhibition at 72 h, 0.05 mg/L in data set [10] was found to be 3.12%; in [11], 2.94%; in data set [19] it was 4.75%; in [23], 17.3%.

The values are drawn from ChEMBL document CHEMBL3045405, “Enantioselective oxidative damage of chiral pesticide dichlorprop to maize” (J Agric Food Chem, 2011).
